From ChEMBL document CHEMBL1821614, “Synthesis and biological evaluation of novel Mannich bases of 2-arylimidazo[2,1-b]benzothiazoles as potential anti-cancer agents” (Eur J Med Chem, 2011)
Active and inactive are the calls of the source. No cut-off for these calls is given here.

How the values were obtained:
[1] = Cytotoxicity against human HEK cells after 24 hrs by MTT assay; format: cell-based; details: HEK293, 24 h
HepG2 [2] = assay: Cytotoxicity against human HepG2 cells after 24 hrs by MTT assay; format: functional, cell-based; details: HepG2, 24 h
Summary of the method: (§1)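 Cells were grown in DMEM with 10% FCS, penicillin and streptomycin at 37 °C under 5% CO2. They were seeded at 10,000 cells/well, left overnight, then treated 24 h. Medium was replaced with fresh medium, MTT was added and plates were held 2 h at 37 °C. Absorbance was read at 570 nm. Single-point runs used 4 µM. Data come from three independent experiments as mean ± S.D.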

MCF7 [3] = assay: Cytotoxicity against human MCF7 cells after 24 hrs by MTT assay; format: functional, cell-based; details: MCF7, 24 h; summary of the method: as §1
HeLa [4] = assay: Cytotoxicity against human HeLa cells after 24 hrs by MTT assay; format: functional, cell-based; summary of the method: as §1
HepG2 [5] = assay: Selectivity ratio of IC50 for human HEK cells to IC50 for human HepG2 cells
Summary of the method: (§2)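 Selectivity index was calculated as the MTT IC50 in normal HEK cells divided by the IC50 in the given cancer line.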

HepG2 [6] = assay: Induction of cell cycle arrest in human HepG2 assessed as accumulation at G0/G1-phase at 4 uM after 24 hrs by propidium iodide staining based FACS analysis; format: functional
Summary of the method: (§3)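 HepG2 cells were seeded at 5 × 10^5 per 60 mm dish and grown 24 h. Compound was added at 4 µM for a further 24 h. Cells were harvested with trypsin-EDTA, fixed in ice-cold 70% ethanol 30 min at 4 °C and treated with RNase A 30 min at 37 °C. They were stained with propidium iodide/citrate/Triton X-100 solution and phase distribution was read by flow cytometry.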

HepG2 [7] = assay: Induction of cell cycle arrest in human HepG2 assessed as accumulation at S-phase at 4 uM after 24 hrs by propidium iodide staining based FACS analysis; format: functional; summary of the method: as §3
HepG2 [8] = assay: Induction of cell cycle arrest in human HepG2 assessed as accumulation at G2/M-phase at 4 uM after 24 hrs by propidium iodide staining based FACS analysis; format: functional; summary of the method: as §3
HepG2 [9] = assay: Cytotoxicity against human HepG2 cells at 4 uM after 24 hrs by MTT assay; format: functional, cell-based; summary of the method: as §1
MCF7 [10] = assay: Cytotoxicity against human MCF7 cells at 4 uM after 24 hrs by MTT assay; format: functional, cell-based; summary of the method: as §1
HeLa [11] = assay: Cytotoxicity against human HeLa cells at 4 uM after 24 hrs by MTT assay; format: functional, cell-based; summary of the method: as §1
MCF7 [12] = assay: Selectivity ratio of IC50 for human HEK cells to IC50 for human MCF7 cells; summary of the method: as §2
HeLa [13] = assay: Selectivity ratio of IC50 for human HEK cells to IC50 for human HeLa cells; summary of the method: as §2
HepG2 [14] = assay: Upregulation of Chk2 protein in human HepG2 cells at 4 uM after 24 hrs by Western blot analysis; format: functional, cell-based
Summary of the method: (§4)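 HepG2 cells exposed 24 h to compounds at 4 µM, with an untreated control and a YM-201627 reference. Lysates were resolved at 50 µg protein per lane on 12% SDS-PAGE and transferred to PVDF. Membranes were blocked 2 h at RT in TBST with 5% blocking powder, probed with primary antibody at 4 °C overnight and then HRP secondary (1:2000) 1 h at RT. Detection by chemiluminescence, with β-actin as loading control.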

HepG2 [15] = assay: Down regulation of p38 MPAK protein in human HepG2 cells at 4 uM after 24 hrs by Western blot analysis; format: functional, cell-based; summary of the method: as §4
HepG2 [16] = assay: Down regulation of phosphorylated JNK protein in human HepG2 cells at 4 uM after 24 hrs by Western blot analysis; format: functional, cell-based; summary of the method: as §4
HepG2 [17] = assay: Down regulation of c-jun protein in human HepG2 cells at 4 uM after 24 hrs by Western blot analysis; format: functional, cell-based; summary of the method: as §4
HepG2 [18] = assay: Down regulation of […] protein in human HepG2 cells at 4 uM after 24 hrs by Western blot analysis; format: functional, cell-based; summary of the method: as §4
HepG2 [19] = assay: Antiproliferative activity against human HepG2 cells assessed as down regulation of NF-kappaB protein at 4 uM after 24 hrs by Western blot analysis; format: functional, cell-based; summary of the method: as §4
HepG2 [20] = assay: Down regulation of PKCalpha protein in human HepG2 cells at 4 uM after 24 hrs by Western blot analysis; format: functional, cell-based; summary of the method: as §4
HepG2 [21] = assay: Induction of apoptosis in human HepG2 cells assessed as caspase3 activation at 4 uM by fluorimetric analysis; format: functional, cell-based
Summary of the method: (§5)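 HepG2 cells were treated with compound at 4 µM, with an untreated control. Lysates were mixed with 2× reaction buffer containing DTT, caspase-3 substrate was added and the mix was incubated 1 h at 37 °C. Fluorescence was read at ex 400/em 505 nm and expressed as activity relative to the untreated control.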

HepG2 [22] = assay: Induction of apoptosis in human HepG2 cells assessed as caspase3 activation at 4 uM by fluorimetric analysis relative to control; format: functional; summary of the method: as §5
HepG2 [23] = assay: Induction of cell cycle arrest at G2/M phase in human HepG2 cells assessed as down regulation of cyclin B1 at 4 uM after 24 hrs by Western blot analysis

Compound | IC50 [1] | IC50 (HepG2 [2]) | IC50 (MCF7 [3]) | IC50 (HeLa [4]) | Ratio IC50 (HepG2 [5]) | Activity (HepG2 [6]) | Activity (HepG2 [7]) | Activity (HepG2 [8]) | Activity (HepG2 [9]) | Activity (MCF7 [10]) | Activity (HeLa [11]) | Ratio IC50 (MCF7 [12]) | Ratio IC50 (HeLa [13]) | further results
CCOc1ccc2c(c1)sc1nc(-c3ccccc3)c(CN3CCCC3)n12 | 18.8 µM | 3.76 µM | 3.76 µM | 4.3 µM | 5 | 60.12% | 12.64% | 27.23% | Active | Active | Active |  |  | 
c1ccc(-c2nc3sc4ccccc4n3c2CN2CCCC2)cc1 | 18.5 µM | 3.01 µM | 3.87 µM | 4.65 µM | 6.15 | 60.2% | 10.52% | 29.27% | Active | Active | Active | 4.78 | 3.98 | 
CCOc1ccc2c(c1)sc1nc(-c3ccccc3)c(CN3CCN(c4ccccn4)CC3)n12 | 16 µM | 2.84 µM | 4.45 µM | 4.36 µM | 5.63 | 55.24% | 13.42% | 31.33% | Active | Active | Active | 3.59 | 3.67 | Activity (HepG2 [14]): Active; Activity (HepG2 [15]): Active; Activity (HepG2 [16]): Active; Activity (HepG2 [17]): Active; Activity (HepG2 [18]): Active; Activity (HepG2 [19]): Active; Activity (HepG2 [20]): Active; Activity (HepG2 [21]): Active; fold change (FC) (HepG2 [22]): 2; Activity (HepG2 [23]): Active
Clc1ccc(-c2nc3sc4ccccc4n3c2CN2CCCC2)cc1 | 21.2 µM | 3.46 µM | 4.07 µM | 4.33 µM | 6.12 | 81.75% | 4.58% | 13.66% | Active | Active | Active | 5.2 | 4.89 | 
